Experimental data: PubChem BioAssay
Activity calls are given as the source filed them.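 The calls were made as follows, unless noted: active = NADPH fluorescence slope more negative than the mean of all samples by about 3 SD, 99.7% confidence; inactive = the rest.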

How the values were obtained:
[1] = inhibitors of TNFa-induced NFkB p65 translocation, primary screen, imaging, HUVEC, MLSMR starter and 10KST1 sets (AID 438;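 active = inhibition above 20% together with a positive visual image hit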;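 also: compound added about 3h40 before a 20 min TNFalpha stimulation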;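 as to inhibition: signal is the nuclear over cytoplasmic p65 intensity ratio per well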); details: HUVEC TNFa-induced p65 nuclear translocation; cell count: measured here: nuclei count (cytotoxicity indicator), at 2.08 µM; inhibition: at 2 µM, stronger effect = higher value, 0% TNFa-plus-vehicle, 100% no-TNFa wells
[2] = reduction of polyQ htt aggregates in cells – imaging, exon1htt(103Q)mCFP cells, high-content imaging, primary screen (AID 483;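 active = visual image review flags a hit and inhibition of aggregation exceeds 20%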;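 also: compound exposure lasted 3 days before fixation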;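 as to nuclei count: percent of the per-plate median nuclei count of sample wells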); details: exon1htt(103Q)mCFP cell line, aggregate imaging, at 2 µM; inhibition of aggregation: stronger effect = higher value; nuclei count: measured here: cell count, toxicity
[3] = endothelial E-selectin expression blockers – imaging, HUVEC, immunofluorescence, MLSMR starter and 10KST1 sets, primary screen (AID 487;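 active = visually confirmed hit in the image check and inhibition above 20%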;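 as to inhibition: signal is fraction of cell area covered by stained E-selectin grains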;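 as to nuclei count: 100% = median nuclei count of all wells on the same plate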); details: HUVEC TNFalpha-induced E-selectin immunofluorescence imaging, at 2 µM; inhibition: stronger effect = higher value; nuclei count: measured here: cell number, toxicity
[4] = target: Voltage-gated potassium channel subunit beta-2 (Rattus norvegicus) (UniProt P62483); experiment: inhibitors of rat Kvbeta2 reductase activity – biochemical, NADPH fluorescence, primary screen (AID 622;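 active = fluorescence slope higher than the sample average by over 3 SD, cut at about -0.22 in these data, passing the limit was not always enough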;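 also: slope of raw intensity against log time taken from 70 to 1610 s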); details: recombinant KvBeta, 4-cyanobenzaldehyde reduction, at 10 µM, stronger effect = higher value
Sequence of Voltage-gated potassium channel subunit beta-2 (Rattus norvegicus) (P62483 whole entry, looked up): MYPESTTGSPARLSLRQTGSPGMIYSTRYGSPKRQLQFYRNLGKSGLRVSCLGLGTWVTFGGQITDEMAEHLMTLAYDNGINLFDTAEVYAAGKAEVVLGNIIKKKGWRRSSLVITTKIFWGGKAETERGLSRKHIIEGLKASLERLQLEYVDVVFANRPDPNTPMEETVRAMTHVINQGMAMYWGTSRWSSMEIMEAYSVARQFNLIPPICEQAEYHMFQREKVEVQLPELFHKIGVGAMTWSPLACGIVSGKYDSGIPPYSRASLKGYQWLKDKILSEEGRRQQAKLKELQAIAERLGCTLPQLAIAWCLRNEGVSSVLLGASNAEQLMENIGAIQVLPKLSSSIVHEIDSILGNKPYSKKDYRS

[5] = target: Voltage-gated potassium channel subunit beta-2 (Rattus norvegicus) (UniProt P62483); experiment: enhancers of rat Kvbeta2 NADPH turnover – biochemical, NADPH fluorescence, primary screen (AID 623); details: Recombinant KvBeta, NADPH fluorescence decrease slope, 10 min; at 10 µM; stronger effect = lower value;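 also: fluorescence intensity change per second fitted from 20 to 320 s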
[6] = target: Muscarinic acetylcholine receptor M4 (Homo sapiens) (UniProt P08173); experiment: M4-linked GIRK flux change, two-sided – cell-based, HEK293 M4/GIRK, thallium flux, BTC-AM, M4 allosteric agonist project, primary screen (AID 625;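 active = fluorescence slope after compound addition differing from the mean of all tested samples at 99.7% confidence, mostly higher but some lower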;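 also: thallium influx through GIRK channels coupled to M4 in HEK293 cells with BTC-AM dye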); details: at 10 µM, actives lie on both sides
Sequence of Muscarinic acetylcholine receptor M4 (Homo sapiens) (P08173 whole entry, looked up): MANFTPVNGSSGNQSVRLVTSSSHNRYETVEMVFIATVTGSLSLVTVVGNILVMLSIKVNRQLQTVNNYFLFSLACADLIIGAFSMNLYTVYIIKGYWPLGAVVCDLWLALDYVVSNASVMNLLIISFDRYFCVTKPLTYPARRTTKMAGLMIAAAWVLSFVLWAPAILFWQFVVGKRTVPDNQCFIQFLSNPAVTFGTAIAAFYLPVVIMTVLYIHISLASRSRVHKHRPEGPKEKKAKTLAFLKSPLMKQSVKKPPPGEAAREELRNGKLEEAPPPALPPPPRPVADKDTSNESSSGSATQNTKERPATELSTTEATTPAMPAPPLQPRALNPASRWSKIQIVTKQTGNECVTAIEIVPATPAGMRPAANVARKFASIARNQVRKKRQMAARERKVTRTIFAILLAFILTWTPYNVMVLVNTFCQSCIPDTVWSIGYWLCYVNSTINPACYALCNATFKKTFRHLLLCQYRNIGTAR
Method in brief: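 assay system = HEK293 cells with M4 receptor and GIRK channels | medium = pH 7.3 thallium assay buffer | doses = 10 µM final, single point | timing = cells overnight at 37 °C, BTC-AM loading 1 h, reads 2 min total | signal = BTC-AM fluorescence, 1 Hz kinetic reads | read-out = post-addition slope, 15–24 s, of baseline-normalized fluorescence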

[7] = blockers of RIG-like receptor reporter activation – cell-based, Sendai virus stimulus, luciferase, 10K MLSCN set, TLR/RLR signaling modifier project, primary screen (AID 602276;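 active = inhibition at or above 50% at 10 µM; inactive = inhibition below 50%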;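 also: firefly luciferase from ISG56 promoter only with Renilla not read in this screen; 0% = Sendai virus plus DMSO and 100% = medium plus DMSO without virus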); details: HEK293 RL24 IRF3 luciferase reporter, at 10 µM, stronger effect = higher value
[8] = TLR3 IRF3 reporter activation blockers – cell-based, poly I:C stimulus, luciferase, 10K MLSCN set, primary screen (AID 602277;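 active = inhibition of the reporter signal at or above 50%; inactive = inhibition below 50%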); details: HEK293-TLR3 RL24 IRF3 luciferase reporter, at 10 µM, stronger effect = higher value

Compound	cell count [1]	inhibition [1]	inhibition of aggregation [2]	nuclei count [2] [%]	inhibition [3]	nuclei count [3] [%]	fluorescence slope [4]	NADPH fluorescence slope [5]	fluorescence slope [6]	inhibition [7]	inhibition [8]
CCOC(=O)c1sc(C)c2c1NC(C)(c1cccs1)NC2=O (stereo not drawn)	674	-2% (inactive)	-5.5% (inactive)	104	-10.7% (inactive)	101	-0.49 (inactive)	1.8e-05 (inactive)	0.00453 (inactive)	5.21% (inactive)	10.9% (inactive)
Cc1ccc(-n2ncc3c(Nc4c(C)n(C)n(-c5ccccc5)c4=O)ncnc32)c(C)c1	443	9.3% (inactive)	6.8% (inactive)	96.6	-81.8% (inactive)	120	-0.538 (inactive)	-2.2e-05 (inactive)	0.0045 (inactive)	13.9% (inactive)	12.5% (inactive)
O=C(COc1nnnc2ccccc12)N1CCCc2ccccc21	327	0.2% (inactive)	-10.1% (inactive)	106	-50.4% (inactive)	130	-0.43 (inactive)	-7.5e-05 (inactive)	0.00597 (inactive)	8.08% (inactive)	16.5% (inactive)
COc1cc(C2Nc3cccc4cccc(c34)N2)cc(OC)c1O	372	-0.6% (inactive)	29.3% (inactive)	91.5	-27.6% (inactive)	108	-0.464 (inactive)	1.6e-05 (inactive)	0.00443 (inactive)	3.04% (inactive)	5% (inactive)
CC(NC(=O)c1ccccc1NC(=O)c1ccco1)C(=O)O (stereo not drawn)	438	0.9% (inactive)	-9.6% (inactive)	100	-67.5% (inactive)	121	-0.551 (inactive)	-5.5e-05 (inactive)	0.006 (inactive)	23.6% (inactive)	20% (inactive)
COc1ccc(-n2cc(-c3ccccc3)c3c(N4CCN(CCO)CC4)ncnc32)cc1	568	-26.5% (inactive)	3.6% (inactive)	102	-29.3% (inactive)	99.1	-0.519 (inactive)	-6.1e-07 (inactive)	0.003 (inactive)	13.2% (inactive)	25.2% (inactive)
CCOC(=O)CNC(=O)CSc1ncnc2c1cnn2-c1ccccc1	564	-9.2% (inactive)	-10.3% (inactive)	113	-69.6% (inactive)	118	-0.562 (inactive)	3.9e-05 (inactive)	0.00493 (inactive)	7.97% (inactive)	8.26% (inactive)
C=CCn1c(=O)[nH]c2cc(C(=O)N3CCN(c4cc(C)ccc4C)CC3)ccc2c1=O	481	-28.5% (inactive)	-1.6% (inactive)	109	-67.4% (inactive)	127	-0.245 (inactive)	-2.6e-05 (inactive)	0.00726 (inactive)	14.1% (inactive)	-2.95% (inactive)
N#Cc1nc(-c2cccs2)oc1NCc1ccc(Cl)cc1	341	-8.1% (inactive)	19.1% (inactive)	98.9	47.2% (inactive)	106	-0.526 (inactive)	-2e-05 (inactive)	0.00571 (inactive)	18.3% (inactive)	10.5% (inactive)
Cc1cccc(-n2nnc(C(=O)NCc3ccccc3)c2N)c1	477	2.1% (inactive)	-17.4% (inactive)	116	-2.7% (inactive)	106	-0.461 (inactive)	-0.000212 (inactive)	0.0054 (inactive)	9.81% (inactive)	9.19% (inactive)
C/C(Cl)=C\Cn1c(NCCc2ccccc2)nc2c1c(=O)n(C)c(=O)n2C	636	-7.8% (inactive)	29.8% (inactive)	84.6	6.4% (inactive)	96.4	-0.286 (inactive)	-2.8e-05 (inactive)	0.00523 (inactive)	12.1% (inactive)	2.85% (inactive)
CCSC1=C(C#N)C(c2cccc(OC)c2)CC(=O)N1 (stereo not drawn)	667	-14.3% (inactive)	-16.9% (inactive)	101	-70.7% (inactive)	114	-0.496 (inactive)	-3.8e-05 (inactive)	0.00475 (inactive)	14.9% (inactive)	11.6% (inactive)
CCSc1nnc(NC(=O)c2ccc(C)o2)s1	603	-10.7% (inactive)	21.1% (inactive)	96.3	11.4% (inactive)	96.3	-0.531 (inactive)	-4e-05 (inactive)	0.00557 (inactive)	-41.5% (inactive)	-89% (inactive)
COC(=O)Cn1c(C)nc2c(sc3nc(C)cc(C)c32)c1=O	674	-5% (inactive)	14.7% (inactive)	81.2	16% (inactive)	100	-0.603 (inactive)	-2e-05 (inactive)	0.00473 (inactive)	-40.7% (inactive)	-91.2% (inactive)
COc1cccc(Oc2ccc(N)cn2)c1	392	-4.4% (inactive)	-4.1% (inactive)	100	-126% (inactive)	114	-0.537 (inactive)	-0.000148 (inactive)	0.0033 (inactive)	-7.7% (inactive)	1.94% (inactive)
CCN(CC)C(=O)Oc1ccccc1NC(C)=O	366	-3.9% (inactive)	17.2% (inactive)	85.8	-63.5% (inactive)	121	-0.221 (inactive)	2.5e-07 (inactive)	0.00764 (inactive)	20.6% (inactive)	13.2% (inactive)
CCn1ncc(C2=NOC(C(=O)N3CCC(C(N)=O)CC3)C2)c1C (stereo not drawn)	846	-7.8% (inactive)	-19.8% (inactive)	105	-117% (inactive)	109	-0.47 (inactive)	3.7e-05 (inactive)	0.00576 (inactive)	-11.4% (inactive)	-7.82% (inactive)
COc1ccccc1-c1cn[nH]c(=S)n1	428	1.6% (inactive)	4.2% (inactive)	93	-41.2% (inactive)	101	-0.576 (inactive)	2.7e-05 (inactive)	0.00535 (inactive)	-32.7% (inactive)	-25.8% (inactive)
O=C(COc1ccc(S(=O)(=O)N2CCCC2)cc1Cl)NC1CC1	349	5.7% (inactive)	-1.8% (inactive)	58.7	21.6% (inactive)	98.3	-0.232 (inactive)	-1.9e-05 (inactive)	0.007 (inactive)	15.4% (inactive)	16.4% (inactive)
O=C(COC(=O)c1cc(S(=O)(=O)N2CCOCC2)ccc1O)NCC1CCCO1 (stereo not drawn)	426	9.7% (inactive)	-4.1% (inactive)	88.7	-39.1% (inactive)	113	-0.345 (inactive)	5.4e-05 (inactive)	0.00615 (inactive)	15.4% (inactive)	24.6% (inactive)
FC(F)(F)COc1nc(N2CCCCC2)nc(N2CCNCC2)n1	372	-7.9% (inactive)	-3.5% (inactive)	99.5	13.6% (inactive)	109	-0.321 (inactive)	-5.4e-05 (inactive)	0.00559 (inactive)	4.6% (inactive)	21.6% (inactive)
CN(C)CCSc1nnc2sc3ccccc3n12	599	-5% (inactive)	-2.2% (inactive)	105	-71.5% (inactive)	110	-0.477 (inactive)	-5.9e-05 (inactive)	0.00534 (inactive)	-0.357% (inactive)	12.6% (inactive)
O=C(Cn1c(=O)[nH]c2ccsc2c1=O)NC1CCCCCC1	468	-0.7% (inactive)	19.2% (inactive)	104	13.2% (inactive)	107	-0.26 (inactive)	-3.5e-06 (inactive)	0.0062 (inactive)	17.6% (inactive)	9.21% (inactive)
Cc1cccc(-c2noc(CCC(=O)Nc3ccccc3)n2)c1	430	9.5% (inactive)	7.6% (inactive)	92.6	68.5% (inactive)	140	-0.289 (inactive)	-2.3e-05 (inactive)	0.00559 (inactive)	-7.26% (inactive)	-4.8% (inactive)
COC(=O)c1cc(OC)c(OC)cc1NC(=O)CC1CCCCC1	291	-8.9% (inactive)	0.4% (inactive)	84.5	36.1% (inactive)	73.5	-0.558 (inactive)	-2.3e-05 (inactive)	0.00549 (inactive)	11.3% (inactive)	11.2% (inactive)
c1c2c(cc3sc(N4CCCCC4)nc13)OCCO2	266	-5.8% (inactive)	14.4% (inactive)	87.6	2.1% (inactive)	88.9	-0.54 (inactive)	-9.8e-06 (inactive)	0.00468 (inactive)	-0.203% (inactive)	-45.7% (inactive)
Cc1c(Br)c(C(F)(F)F)nn1CC(=O)NCCN1CCOCC1	412	1.6% (inactive)	0.2% (inactive)	86.5	-39.7% (inactive)	114	-0.553 (inactive)	-5.2e-05 (inactive)	0.00496 (inactive)	1.54% (inactive)	21.8% (inactive)
Cc1cc(NC(=O)c2cnn3cccnc23)no1	467	0.3% (inactive)	3.3% (inactive)	104	-33.8% (inactive)	119	-0.613 (inactive)	-4.3e-05 (inactive)	0.00996 (inactive)	-57.6% (inactive)	-124% (inactive)
